Data published in ChEMBL document CHEMBL1287807, “Novel TNF-α converting enzyme (TACE) inhibitors as potential treatment for inflammatory diseases” (Bioorg Med Chem Lett, 2010).
One block for each molecule: values may come before it.

Assays:
Interstitial collagenase = molecular target: T1, Interstitial collagenase (Homo sapiens, UniProt P03956); assay: Inhibition of MMP1
T1 sequence (P03956 whole entry): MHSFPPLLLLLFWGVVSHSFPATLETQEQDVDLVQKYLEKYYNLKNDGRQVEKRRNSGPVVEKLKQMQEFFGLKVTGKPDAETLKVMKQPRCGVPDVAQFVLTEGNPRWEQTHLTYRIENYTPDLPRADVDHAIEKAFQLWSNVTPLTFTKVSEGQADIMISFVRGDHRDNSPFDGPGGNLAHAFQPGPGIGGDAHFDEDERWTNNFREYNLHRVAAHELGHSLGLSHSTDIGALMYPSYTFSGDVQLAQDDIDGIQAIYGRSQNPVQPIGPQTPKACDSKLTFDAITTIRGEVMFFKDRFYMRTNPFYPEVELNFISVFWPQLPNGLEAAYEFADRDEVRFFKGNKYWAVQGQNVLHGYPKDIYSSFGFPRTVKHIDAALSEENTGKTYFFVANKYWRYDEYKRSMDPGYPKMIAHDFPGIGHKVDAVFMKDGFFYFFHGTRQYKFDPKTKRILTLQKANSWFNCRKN

Collagenase 3 = Collagenase 3 (Homo sapiens, UniProt P45452); assay: Inhibition of MMP13
[1] = Clearance in rat at 3 mg/kg, iv; assay type: ADME, organism-based; set-up: dose 3 mg/kg, route intravenous; details: in vivo
[2] = Clearance in dog at 0.5 mg/kg, iv; assay type: ADME, organism-based, Canis lupus familiaris; set-up: dose 0.5 mg/kg, route intravenous; details: in vivo
[3] = Oral bioavailability in rat at 10 mg/kg; assay type: ADME, organism-based; details: in vivo
[4] = AUC in dog at 5 mg/kg, po; assay type: ADME, organism-based, Canis lupus familiaris; set-up: dose 5 mg/kg, route oral; details: plasma
[5] = Tmax in dog at 5 mg/kg, po; assay type: ADME, organism-based, Canis lupus familiaris; set-up: dose 5 mg/kg, route oral; details: in vivo
[6] = Oral bioavailability in dog at 5 mg/kg; assay type: ADME, organism-based, Canis lupus familiaris; details: in vivo
Matrilysin = molecular target: T2, Matrilysin (Homo sapiens, UniProt P09237); assay: Inhibition of MMP7
T2 sequence (P09237 whole entry): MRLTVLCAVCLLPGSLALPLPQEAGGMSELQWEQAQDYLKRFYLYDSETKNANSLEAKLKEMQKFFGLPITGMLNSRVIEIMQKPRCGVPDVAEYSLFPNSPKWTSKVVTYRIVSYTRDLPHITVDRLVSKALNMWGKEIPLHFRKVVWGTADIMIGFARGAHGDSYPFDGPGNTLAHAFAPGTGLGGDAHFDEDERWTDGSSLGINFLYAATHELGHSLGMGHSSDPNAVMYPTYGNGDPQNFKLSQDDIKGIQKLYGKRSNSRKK

[7] = molecular target: Matrix metalloproteinase-9 (Homo sapiens, UniProt P14780); assay: Inhibition of MMP9
Sequence of Matrix metalloproteinase-9 (P14780 whole entry, the tested form may be a part): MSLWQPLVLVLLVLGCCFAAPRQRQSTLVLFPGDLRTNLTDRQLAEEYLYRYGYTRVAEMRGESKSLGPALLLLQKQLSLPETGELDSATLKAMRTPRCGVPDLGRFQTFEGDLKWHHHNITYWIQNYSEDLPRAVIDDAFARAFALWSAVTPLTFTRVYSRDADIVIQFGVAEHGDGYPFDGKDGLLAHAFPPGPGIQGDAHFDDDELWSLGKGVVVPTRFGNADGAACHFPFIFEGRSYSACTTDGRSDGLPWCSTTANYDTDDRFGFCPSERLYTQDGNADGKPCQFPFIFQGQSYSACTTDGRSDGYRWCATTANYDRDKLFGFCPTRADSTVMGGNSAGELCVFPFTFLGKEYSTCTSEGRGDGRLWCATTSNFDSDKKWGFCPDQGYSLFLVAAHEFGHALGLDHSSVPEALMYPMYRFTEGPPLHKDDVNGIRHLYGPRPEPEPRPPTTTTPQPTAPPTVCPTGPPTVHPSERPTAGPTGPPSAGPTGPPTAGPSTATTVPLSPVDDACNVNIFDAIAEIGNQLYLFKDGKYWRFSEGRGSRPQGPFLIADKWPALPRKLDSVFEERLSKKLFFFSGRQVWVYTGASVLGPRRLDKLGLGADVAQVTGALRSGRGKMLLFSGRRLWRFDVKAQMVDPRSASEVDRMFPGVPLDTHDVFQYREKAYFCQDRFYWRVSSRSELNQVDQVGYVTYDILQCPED

[8] = molecular target: Disintegrin and metalloproteinase domain-containing protein 17 (Homo sapiens, UniProt P78536); assay: Inhibition of TACE
Sequence of Disintegrin and metalloproteinase domain-containing protein 17 (P78536 whole entry, the tested form may be a part): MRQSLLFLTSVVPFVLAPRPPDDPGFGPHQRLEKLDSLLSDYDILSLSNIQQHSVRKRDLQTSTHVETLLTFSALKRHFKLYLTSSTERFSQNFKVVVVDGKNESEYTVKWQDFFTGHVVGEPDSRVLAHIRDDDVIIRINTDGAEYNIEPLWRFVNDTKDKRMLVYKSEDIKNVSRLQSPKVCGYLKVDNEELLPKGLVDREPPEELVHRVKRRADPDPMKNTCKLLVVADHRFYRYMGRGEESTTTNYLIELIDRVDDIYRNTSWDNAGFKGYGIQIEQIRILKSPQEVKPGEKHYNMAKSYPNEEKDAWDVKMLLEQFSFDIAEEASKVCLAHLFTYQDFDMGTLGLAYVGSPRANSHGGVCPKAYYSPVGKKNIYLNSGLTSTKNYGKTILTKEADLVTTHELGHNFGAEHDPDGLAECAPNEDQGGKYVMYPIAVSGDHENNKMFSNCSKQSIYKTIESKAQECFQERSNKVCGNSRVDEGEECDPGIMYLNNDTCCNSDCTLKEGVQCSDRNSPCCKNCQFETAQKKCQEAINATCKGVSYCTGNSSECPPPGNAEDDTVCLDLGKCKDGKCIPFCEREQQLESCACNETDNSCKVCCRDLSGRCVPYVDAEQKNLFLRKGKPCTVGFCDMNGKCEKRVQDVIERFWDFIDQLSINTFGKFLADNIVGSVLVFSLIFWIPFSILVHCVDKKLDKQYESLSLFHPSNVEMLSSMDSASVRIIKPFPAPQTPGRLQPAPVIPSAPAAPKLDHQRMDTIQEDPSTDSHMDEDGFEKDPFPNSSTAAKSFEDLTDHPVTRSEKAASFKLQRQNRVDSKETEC

[9] = molecular target: 72 kDa type IV collagenase (Homo sapiens, UniProt P08253); assay: Inhibition of MMP2
Sequence of 72 kDa type IV collagenase (P08253 whole entry): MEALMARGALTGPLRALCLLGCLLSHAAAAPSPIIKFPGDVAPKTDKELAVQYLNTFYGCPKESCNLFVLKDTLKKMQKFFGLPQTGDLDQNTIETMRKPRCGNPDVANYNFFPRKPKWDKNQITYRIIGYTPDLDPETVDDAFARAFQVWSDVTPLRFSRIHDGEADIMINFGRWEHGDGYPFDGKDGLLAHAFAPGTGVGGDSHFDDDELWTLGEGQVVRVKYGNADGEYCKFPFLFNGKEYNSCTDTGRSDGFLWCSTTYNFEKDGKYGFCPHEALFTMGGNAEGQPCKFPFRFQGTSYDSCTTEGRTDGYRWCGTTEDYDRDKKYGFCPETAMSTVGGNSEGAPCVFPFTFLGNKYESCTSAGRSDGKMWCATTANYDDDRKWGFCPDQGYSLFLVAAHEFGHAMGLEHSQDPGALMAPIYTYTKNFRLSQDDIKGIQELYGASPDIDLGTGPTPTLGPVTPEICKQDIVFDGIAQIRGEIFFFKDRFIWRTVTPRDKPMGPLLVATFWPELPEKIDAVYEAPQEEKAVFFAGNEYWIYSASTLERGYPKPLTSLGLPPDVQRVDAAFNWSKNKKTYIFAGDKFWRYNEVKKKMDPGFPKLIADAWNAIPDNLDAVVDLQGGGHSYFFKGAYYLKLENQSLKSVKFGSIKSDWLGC

[10] = Half life in dog at 0.5 mg/kg, iv; assay type: ADME, organism-based, Canis lupus familiaris; set-up: dose 0.5 mg/kg, route intravenous; details: in vivo
[11] = Tmax in rat at 10 mg/kg, po; assay type: ADME, organism-based; set-up: dose 10 mg/kg, route oral; details: in vivo
[12] = AUC in monkey at 1 mg/kg, iv; assay type: ADME, organism-based, Macaca mulatta; set-up: dose 1 mg/kg, route intravenous; details: rhesus monkey, plasma
Procedure, shortened: (§1)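 Compound dosed as its Na+ salt, intravenously or orally, at the dose given in each line. AUC is reported in uM.h.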

[13] = Tmax in monkey at 3 mg/kg, po; assay type: ADME, organism-based, Macaca mulatta; set-up: dose 3 mg/kg, route oral; details: rhesus monkey, in vivo
[14] = AUC in rat at 3 mg/kg, iv; assay type: ADME, organism-based; set-up: dose 3 mg/kg, route intravenous; details: plasma; procedure, shortened: as §1
[15] = AUC in dog at 0.5 mg/kg, iv; assay type: ADME, organism-based, Canis lupus familiaris; set-up: dose 0.5 mg/kg, route intravenous; details: plasma
[16] = Half life in monkey at 1 mg/kg, iv; assay type: ADME, organism-based, Macaca mulatta; set-up: dose 1 mg/kg, route intravenous; details: rhesus monkey, in vivo
[17] = AUC in monkey at 3 mg/kg, po; assay type: ADME, organism-based, Macaca mulatta; set-up: dose 3 mg/kg, route oral; details: rhesus monkey, plasma; procedure, shortened: as §1
[18] = Half life in rat at 3 mg/kg, iv; assay type: ADME, organism-based; set-up: dose 3 mg/kg, route intravenous; details: in vivo
[19] = Oral bioavailability in monkey at 3 mg/kg; assay type: ADME, organism-based, Macaca mulatta; details: rhesus monkey, in vivo
[20] = Clearance in monkey at 1 mg/kg, iv; assay type: ADME, organism-based, Macaca mulatta; set-up: dose 1 mg/kg, route intravenous; details: rhesus monkey, in vivo
Stromelysin-1 = Stromelysin-1 (Homo sapiens, UniProt P08254); assay: Inhibition of MMP3
Sequence of Stromelysin-1 (P08254 whole entry): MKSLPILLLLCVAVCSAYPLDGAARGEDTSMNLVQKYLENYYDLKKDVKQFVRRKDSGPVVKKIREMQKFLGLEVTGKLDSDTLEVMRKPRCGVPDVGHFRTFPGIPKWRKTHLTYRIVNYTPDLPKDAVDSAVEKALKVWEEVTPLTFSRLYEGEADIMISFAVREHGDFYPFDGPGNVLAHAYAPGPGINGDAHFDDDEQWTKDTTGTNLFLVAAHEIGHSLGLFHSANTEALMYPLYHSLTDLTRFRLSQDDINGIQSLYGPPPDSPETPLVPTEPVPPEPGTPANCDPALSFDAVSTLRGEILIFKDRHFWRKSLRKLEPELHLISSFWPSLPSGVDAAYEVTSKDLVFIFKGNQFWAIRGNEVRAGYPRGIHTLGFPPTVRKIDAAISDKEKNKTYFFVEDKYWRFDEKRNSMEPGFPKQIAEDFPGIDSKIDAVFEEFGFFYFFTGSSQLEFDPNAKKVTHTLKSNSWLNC

[21] = AUC in rat at 10 mg/kg, po; assay type: ADME, organism-based; set-up: dose 10 mg/kg, route oral; details: plasma; procedure, shortened: as §1
[22] = molecular target: T3, Disintegrin and metalloproteinase domain-containing protein 10 (Homo sapiens, UniProt O14672); assay: Inhibition of ADAM10
T3 sequence (O14672 whole entry): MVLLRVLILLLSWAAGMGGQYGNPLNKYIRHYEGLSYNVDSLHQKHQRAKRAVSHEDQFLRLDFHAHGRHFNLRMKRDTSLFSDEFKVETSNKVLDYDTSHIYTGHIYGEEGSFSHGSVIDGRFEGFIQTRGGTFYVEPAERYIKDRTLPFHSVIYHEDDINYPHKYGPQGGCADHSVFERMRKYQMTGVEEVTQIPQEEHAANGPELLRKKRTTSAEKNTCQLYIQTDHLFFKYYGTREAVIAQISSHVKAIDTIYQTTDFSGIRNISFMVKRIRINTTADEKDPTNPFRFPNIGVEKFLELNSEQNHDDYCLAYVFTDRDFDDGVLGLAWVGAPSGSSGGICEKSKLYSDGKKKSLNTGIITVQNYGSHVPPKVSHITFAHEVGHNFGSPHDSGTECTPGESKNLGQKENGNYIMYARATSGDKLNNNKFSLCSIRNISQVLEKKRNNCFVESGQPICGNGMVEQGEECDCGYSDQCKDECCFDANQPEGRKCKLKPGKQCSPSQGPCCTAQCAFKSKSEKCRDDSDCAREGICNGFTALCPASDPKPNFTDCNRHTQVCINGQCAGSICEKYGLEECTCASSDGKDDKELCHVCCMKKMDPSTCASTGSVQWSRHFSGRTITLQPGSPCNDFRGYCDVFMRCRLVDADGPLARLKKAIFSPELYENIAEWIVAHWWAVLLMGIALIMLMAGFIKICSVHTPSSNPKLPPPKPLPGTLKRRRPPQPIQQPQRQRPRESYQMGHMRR

Blood = assay: Antiinflammatory activity in human whole blood assessed as inhibition of LPS-induced TNFalpha production after 3.5 hrs by ELISA; assay type: functional
Procedure, shortened: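 Human whole blood, diluted 1:1 in serum-free RPMI with L-glutamine, Pen-Strep and HEPES, is preincubated with compound for 1 h at 37 °C. It is then stimulated with LPS. Supernatant is harvested after 3.5 h incubation, and TNF-α concentration is measured by ELISA.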

SMILES: COc1ccc2c(c1)C(=O)N(C[C@@]1(C#Cc3cccnc3)NC(=O)NC1=O)C2
IC50 (Interstitial collagenase): 5200 nM | IC50 (Collagenase 3): 2920 nM | clearance [1]: 317 mL/min/kg | clearance [2]: 317 mL/min/kg | bioavailability [3]: 15% | AUC [4]: 1.1 µM·h | Tmax [5]: 6 min | bioavailability [6]: 9% | IC50 (Matrilysin): > 40000 nM | IC50 [7]: 1010 nM | Ki [8]: 0.62 nM | IC50 [9]: 431 nM | half-life [10]: 0.9 h | Tmax [11]: 2.2 h | AUC [12]: 3.8 µM·h | Tmax [13]: 1.2 h | AUC [14]: 7.3 µM·h | AUC [15]: 1.3 µM·h | half-life [16]: 2.4 h | AUC [17]: 2.6 µM·h | half-life [18]: 2.2 h | bioavailability [19]: 23% | clearance [20]: 217 mL/min/kg | IC50 (Stromelysin-1): 5800 nM | AUC [21]: 4 µM·h | IC50 [22]: 22 nM | Activity (Blood): 220 nM

SMILES: COc1ccc2c(c1)C(=O)N(C[C@@]1(C#Cc3cnc4[nH]cnc4c3)NC(=O)NC1=O)C2
Ki [8]: 0.92 nM | Activity (Blood): 193 nM

SMILES: COc1ccc2c(c1)C(=O)N(C[C@@]1(C#Cc3cccc(C(C)C)c3)NC(=O)NC1=O)C2
Ki [8]: 0.5 nM | Activity (Blood): 19000 nM

SMILES: COc1ccc2c(c1)C(=O)N(C[C@@]1(C#Cc3cccc(C)c3)NC(=O)NC1=O)C2
Ki [8]: 0.72 nM | Activity (Blood): 5148 nM

SMILES: COc1ccc2c(c1)C(=O)N(C[C@@]1(C#Cc3ccccc3C)NC(=O)NC1=O)C2
Ki [8]: 2 nM | Activity (Blood): 3142 nM

SMILES: COc1ccc2c(c1)C(=O)N(C[C@@]1(C#Cc3cccc(C(N)=O)c3)NC(=O)NC1=O)C2
Ki [8]: 0.85 nM

SMILES: COc1ccc2c(c1)C(=O)N(C[C@@]1(C#Cc3ccc(C(N)=O)cc3)NC(=O)NC1=O)C2
Ki [8]: 0.56 nM | Activity (Blood): 165 nM

SMILES: COc1ccc2c(c1)C(=O)N(C[C@@]1(C#Cc3ccccc3C(N)=O)NC(=O)NC1=O)C2
Ki [8]: 2.78 nM | Activity (Blood): 5311 nM

SMILES: COc1ccc2c(c1)C(=O)N(C[C@@]1(C#Cc3ccc(C(=O)NC4CC4)cc3)NC(=O)NC1=O)C2
Ki [8]: 2.55 nM | Activity (Blood): 487 nM

SMILES: COc1ccc2c(c1)C(=O)N(C[C@@]1(C#Cc3ccc(C(C)=O)cc3)NC(=O)NC1=O)C2
Ki [8]: 0.5 nM | Activity (Blood): 352 nM

SMILES: COc1ccc2c(c1)C(=O)N(C[C@@]1(C#Cc3ccc([C@H](C)N)cc3)NC(=O)NC1=O)C2
Ki [8]: 2.35 nM | Activity (Blood): 621 nM

SMILES: COc1ccc2c(c1)C(=O)N(C[C@@]1(C#Cc3ccc4cnn(C)c4c3)NC(=O)NC1=O)C2
Ki [8]: 0.52 nM | Activity (Blood): 10400 nM

SMILES: COc1ccc2c(c1)C(=O)N(C[C@@]1(C#Cc3ccc4[nH]cnc4c3)NC(=O)NC1=O)C2
Ki [8]: 0.6 nM | Activity (Blood): 211 nM

SMILES: COc1ccc2c(c1)C(=O)N(C[C@@]1(C#Cc3ccc4[nH]c(=O)[nH]c4c3)NC(=O)NC1=O)C2
Ki [8]: 0.53 nM | Activity (Blood): 240 nM

These reach a lower Ki [8]. Values come first.

Ki [8]: 0.29 nM
SMILES: CCN1CCN(Cc2ccc(C#C[C@]3(CN4Cc5ccc(OC)cc5C4=O)NC(=O)NC3=O)cc2)CC1
Activity (Blood): 239 nM

Ki [8]: 0.47 nM
SMILES: COc1ccc2c(c1)C(=O)N(C[C@@]1(C#Cc3ccc(CC4CCN(C)CC4)nc3)NC(=O)NC1=O)C2
Activity (Blood): 195 nM

Ki [8]: 0.16 nM
SMILES: COc1ccc2c(c1)C(=O)N(C[C@@]1(C#Cc3ccc(/C=N/O)cc3)NC(=O)NC1=O)C2
Activity (Blood): 167 nM

Ki [8]: 0.16 nM
SMILES: CCN1CCN(/C(=N\O)c2ccc(C#C[C@]3(CN4Cc5ccc(OC)cc5C4=O)NC(=O)NC3=O)cc2)CC1
Activity (Blood): 20 nM

Ki [8]: 0.18 nM
SMILES: CCN1CCN(/C(=N\O)c2ccc(C#C[C@]3(CN4Cc5ccc(OC)cc5C4=O)NC(=O)NC3=O)cn2)CC1
Activity (Blood): 87 nM

Ki [8]: 0.14 nM
SMILES: COc1ccc2c(c1)C(=O)N(C[C@@]1(C#Cc3ccccc3)NC(=O)NC1=O)C2
Activity (Blood): 784 nM

Ki [8]: 0.22 nM
SMILES: COc1ccc2c(c1)C(=O)N(C[C@@]1(C#Cc3ccc(/C(=N/O)N4CCN(C)CC4)cc3)NC(=O)NC1=O)C2
Activity (Blood): 33 nM

Ki [8]: 0.07 nM
SMILES: COc1ccc2c(c1)C(=O)N(C[C@@]1(C#Cc3ccc(-c4ncccc4O)cc3)NC(=O)NC1=O)C2
Activity (Blood): 117 nM

Ki [8]: 0.26 nM
SMILES: COc1ccc2c(c1)C(=O)N(C[C@@]1(C#Cc3ccc(F)cc3)NC(=O)NC1=O)C2
Activity (Blood): 1675 nM

Ki [8]: 0.2 nM
SMILES: COc1ccc2c(c1)C(=O)N(C[C@@]1(C#Cc3cccc(F)c3)NC(=O)NC1=O)C2
Activity (Blood): 873 nM

Ki [8]: 0.13 nM
SMILES: COc1ccc2c(c1)C(=O)N(C[C@@]1(C#Cc3ccccc3F)NC(=O)NC1=O)C2
Activity (Blood): 617 nM

Ki [8]: 0.41 nM
SMILES: COc1ccc(C#C[C@]2(CN3Cc4ccc(OC)cc4C3=O)NC(=O)NC2=O)cc1
Activity (Blood): 1332 nM

Ki [8]: 0.06 nM
SMILES: COc1ccc2c(c1)C(=O)N(C[C@@]1(C#Cc3cccc(C#N)c3)NC(=O)NC1=O)C2
Activity (Blood): 273 nM

Ki [8]: 0.17 nM
SMILES: COc1ccc2c(c1)C(=O)N(C[C@@]1(C#Cc3ccc4[nH]ccc4c3)NC(=O)NC1=O)C2
Activity (Blood): 751 nM

Ki [8]: 0.19 nM
SMILES: COc1ccc2c(c1)C(=O)N(C[C@@]1(C#Cc3ccc4cc[nH]c4c3)NC(=O)NC1=O)C2
Activity (Blood): 2965 nM

Ki [8]: 0.1 nM
SMILES: CCN1CCN(c2ccc(O)c(-c3ccc(C#C[C@]4(CN5Cc6ccc(OC)cc6C5=O)NC(=O)NC4=O)cc3F)n2)CC1
Activity (Blood): 40 nM
